Columns and labels:
[1] = Binding affinity to Neisseria gonorrhoeae FA19 multidrug efflux protein NorM expressed in Escherichia coli AG100AX in presence of => 100 mM NaCl by fluorescence polarization assay
Outline: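 NaCl at 100 to 400 mM added to rhodamine 6G (1 μM) binding mixtures with purified His6-NorM in 20 mM HEPES-NaOH pH 7.5, 0.02% DDM.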

[2] = Binding affinity to Neisseria gonorrhoeae FA19 multidrug efflux protein NorM […] using Scatchard plot in presence of 0.02% DDM surfactant by fluorescence polarization assay
Escherichia coli [3] = assay: Antimicrobial activity against AcrAB-deficient Escherichia coli AG100AX harboring pBAD plasmid after 18 to 24 hrs by two fold dilution method; assay type: functional
Outline: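 Twofold agar dilution on LB agar containing the antimicrobial, inoculum 10⁴ CFU/spot. Growth was scored after 18–24 h at 37°C, and each MIC determination was repeated at least four times.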

[4] = target: T1, Multidrug resistance protein MdtK (Escherichia coli (strain K12), UniProt P37340); assay: Binding affinity to Escherichia coli K-12 multidrug efflux protein YdhE […] in presence of 0.02% DDM surfactant by fluorescence polarization assay
T1 sequence (P37340 whole entry): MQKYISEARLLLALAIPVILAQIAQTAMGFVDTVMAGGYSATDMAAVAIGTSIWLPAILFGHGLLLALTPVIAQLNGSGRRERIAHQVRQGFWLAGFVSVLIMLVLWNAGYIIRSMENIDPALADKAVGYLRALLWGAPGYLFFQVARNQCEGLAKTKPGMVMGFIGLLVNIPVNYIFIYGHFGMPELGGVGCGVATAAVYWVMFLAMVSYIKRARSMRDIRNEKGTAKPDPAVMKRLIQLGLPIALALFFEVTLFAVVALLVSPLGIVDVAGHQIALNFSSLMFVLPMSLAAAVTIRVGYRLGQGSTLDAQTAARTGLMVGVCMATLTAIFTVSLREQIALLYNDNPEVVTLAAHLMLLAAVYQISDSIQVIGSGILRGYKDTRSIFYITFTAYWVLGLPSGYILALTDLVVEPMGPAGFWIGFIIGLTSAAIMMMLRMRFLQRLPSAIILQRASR

[5] = Binding affinity to Neisseria gonorrhoeae FA19 multidrug efflux protein NorM expressed in Escherichia coli AG100AX at pH 8.5 by fluorescence polarization assay
Outline: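 Rhodamine 6G (1 μM) binding to purified DDM-solubilized His6-NorM, measured by steady-state fluorescence polarization across pH 5.8 to 8.5. Excitation 527 nm, emission 550 nm, 25°C, 5-min equilibration per titration point. KD fitted at each pH.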

Escherichia coli [6] = assay: Antimicrobial activity against AcrAB-deficient Escherichia coli AG100AX harboring pBADomegaydhE plasmid containing Escherichia coli multidrug efflux pump YdhE after 18 to 24 hrs by two fold dilution method; assay type: functional
[7] = Binding affinity to Neisseria gonorrhoeae FA19 multidrug efflux protein NorM expressed in Escherichia coli AG100AX in presence of 0.02% DDM surfactant by fluorescence polarization assay
Escherichia coli [8] = assay: Antimicrobial activity against AcrAB-deficient Escherichia coli AG100AX harboring pBADomeganorM plasmid containing Neisseria gonorrhoeae multidrug efflux pump NorM after 18 to 24 hrs by two fold dilution method; assay type: functional
[9] = target: T2, Multidrug efflux pump subunit AcrB (Escherichia coli (strain K12), UniProt P31224); assay: Binding affinity to Escherichia coli K-12 multidrug efflux protein AcrB at pH 8.4 by equilibrium dialysis method
T2 sequence (P31224 whole entry): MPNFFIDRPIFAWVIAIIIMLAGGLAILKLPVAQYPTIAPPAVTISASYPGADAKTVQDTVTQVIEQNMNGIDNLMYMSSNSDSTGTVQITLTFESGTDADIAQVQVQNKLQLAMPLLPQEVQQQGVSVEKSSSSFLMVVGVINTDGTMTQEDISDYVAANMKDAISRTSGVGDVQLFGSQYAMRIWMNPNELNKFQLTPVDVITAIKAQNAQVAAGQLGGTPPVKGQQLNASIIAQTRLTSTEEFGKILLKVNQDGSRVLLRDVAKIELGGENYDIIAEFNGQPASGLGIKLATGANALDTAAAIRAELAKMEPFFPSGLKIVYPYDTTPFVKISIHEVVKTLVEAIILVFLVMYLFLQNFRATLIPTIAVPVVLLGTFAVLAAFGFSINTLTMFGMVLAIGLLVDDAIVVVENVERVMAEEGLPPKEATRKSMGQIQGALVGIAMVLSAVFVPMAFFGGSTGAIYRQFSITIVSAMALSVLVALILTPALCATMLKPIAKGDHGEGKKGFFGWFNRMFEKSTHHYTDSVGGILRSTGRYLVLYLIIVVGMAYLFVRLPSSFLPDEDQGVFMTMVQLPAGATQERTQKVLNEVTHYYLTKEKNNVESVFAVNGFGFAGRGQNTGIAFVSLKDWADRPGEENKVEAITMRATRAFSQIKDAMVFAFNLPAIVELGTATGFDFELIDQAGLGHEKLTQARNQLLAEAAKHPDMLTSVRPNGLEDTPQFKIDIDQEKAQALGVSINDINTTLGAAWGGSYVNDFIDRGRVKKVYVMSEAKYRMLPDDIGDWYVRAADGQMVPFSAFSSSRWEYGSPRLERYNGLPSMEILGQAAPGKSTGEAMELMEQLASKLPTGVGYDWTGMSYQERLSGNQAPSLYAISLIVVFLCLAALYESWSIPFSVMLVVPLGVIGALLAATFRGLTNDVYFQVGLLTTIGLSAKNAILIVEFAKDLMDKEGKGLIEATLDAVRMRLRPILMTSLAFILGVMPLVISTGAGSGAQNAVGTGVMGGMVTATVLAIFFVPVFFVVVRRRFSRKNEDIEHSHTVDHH

[10] = target: T1, Multidrug resistance protein MdtK; assay: Binding affinity to purified detergent-solubilized Escherichia coli K-12 multidrug efflux protein YdhE by equilibrium dialysis method
Outline: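 YdhE carried a C-terminal His6 tag and was overproduced in E. coli TOP10 by L-arabinose induction. It was solubilized in 1% DDM, then purified by Ni2+-affinity and G-200 sizing in 20 mM HEPES-NaOH pH 7.5 with 0.02% DDM. Purity was >90% by SDS-PAGE. Rhodamine 6G binding was measured by equilibrium dialysis to give the KD and the binding stoichiometry.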

CC/N=c1\cc2oc3cc(NCC)c(C)cc3c(-c3ccccc3C(=O)OCC)c-2cc1C.Cl [RHODAMINE 6G HYDROCHLORIDE]
Kd [1]: 2.5 µM
Kd [2]: 3.6 µM
MIC (Escherichia coli [3]): 3.12 µg/mL
Kd [4]: 3 µM
Kd [5]: 2.6 µM
MIC (Escherichia coli [6]): 12.5 µg/mL
Kd [7]: 3.4 µM
MIC (Escherichia coli [8]): 12.5 µg/mL
Kd [9]: 10.3 µM
Kd [10]: 3 µM

From ChEMBL document CHEMBL1671618, “Functional cloning and characterization of the multidrug efflux pumps NorM from Neisseria gonorrhoeae and YdhE from Escherichia coli” (Antimicrob Agents Chemother, 2008)
